Test [1] in a line: Free radical scavenging assessed as DPPH color reduction. The procedure, abridged:
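DMSO sample mixed in microplate with 0.1 M Tris-HCl pH 7.4 and 0.5 mM DPPH in absolute ethanol. Incubated 20 min in the dark, A517 read. Scavenging taken as % decolorization versus solvent control. SC50 by linear regression from at least five concentrations in triplicate.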

The target of test [2] is T1, Xanthine dehydrogenase/oxidase (Homo sapiens, UniProt P47989). Description: Inhibitory concentration against Xanthine oxidase; Not active at 50 ug/mL concentration. Format: single protein. The procedure, abridged:
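DMSO sample preincubated 15 min with xanthine oxidase (1 u/mL stock) in […] phosphate buffer pH 7.5. Started with 0.15 mM xanthine, run 30 min at 29 °C, stopped with 1 N HCl, A290 read. Compound blanks had HCl added before enzyme. Triplicates; % inhibition versus solvent control; IC50 by linear regression.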

Test [3] in a line: Inhibition of yeast Alpha-glucosidase. Also noted: species or system Saccharomyces cerevisiae. The procedure, abridged:
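Yeast α-glucosidase (0.74 u/mL) in 100 mM phosphate pH 7.0 with BSA and 0.20% sodium azide. DMSO sample incubated with enzyme 5 min, A405 zero read. Substrate added, 10 min at 26–28 °C, A405 re-read; increase used for % inhibition. Triplicates; IC50 by linear regression.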

The target in test [4] is T1, Xanthine dehydrogenase/oxidase. Briefly: Inhibition of Xanthine oxidase. Format: single protein. The procedure, abridged:
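DMSO sample preincubated 15 min with xanthine oxidase (1 u/mL stock) in […] phosphate buffer pH 7.5. Started with 0.15 mM xanthine, run 30 min at 29 °C, stopped with 1 N HCl, A290 read. Triplicates; % inhibition versus solvent control; IC50 by linear regression.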

Test [5] in a line: Free radical scavenging assessed as ABTS (2,2'-azinobis-(3-ethyl benz) thiazoline-6-sulfonic acid) color change. The procedure, abridged: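 ABTS radical cation made by reacting 7 mM ABTS diammonium salt with 2.45 mM potassium persulfate overnight in the dark at room temp, then diluted in PBS pH 7.4 to A734 about 0.70. Sample added to diluted ABTS, A734 read within 1 min. Triplicates with blanks and controls. SC50 by linear regression from at least five concentrations.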

The structures appear in SMILES notation. pIC50: −log10 of the molar value.

T1 sequence (P47989 whole entry): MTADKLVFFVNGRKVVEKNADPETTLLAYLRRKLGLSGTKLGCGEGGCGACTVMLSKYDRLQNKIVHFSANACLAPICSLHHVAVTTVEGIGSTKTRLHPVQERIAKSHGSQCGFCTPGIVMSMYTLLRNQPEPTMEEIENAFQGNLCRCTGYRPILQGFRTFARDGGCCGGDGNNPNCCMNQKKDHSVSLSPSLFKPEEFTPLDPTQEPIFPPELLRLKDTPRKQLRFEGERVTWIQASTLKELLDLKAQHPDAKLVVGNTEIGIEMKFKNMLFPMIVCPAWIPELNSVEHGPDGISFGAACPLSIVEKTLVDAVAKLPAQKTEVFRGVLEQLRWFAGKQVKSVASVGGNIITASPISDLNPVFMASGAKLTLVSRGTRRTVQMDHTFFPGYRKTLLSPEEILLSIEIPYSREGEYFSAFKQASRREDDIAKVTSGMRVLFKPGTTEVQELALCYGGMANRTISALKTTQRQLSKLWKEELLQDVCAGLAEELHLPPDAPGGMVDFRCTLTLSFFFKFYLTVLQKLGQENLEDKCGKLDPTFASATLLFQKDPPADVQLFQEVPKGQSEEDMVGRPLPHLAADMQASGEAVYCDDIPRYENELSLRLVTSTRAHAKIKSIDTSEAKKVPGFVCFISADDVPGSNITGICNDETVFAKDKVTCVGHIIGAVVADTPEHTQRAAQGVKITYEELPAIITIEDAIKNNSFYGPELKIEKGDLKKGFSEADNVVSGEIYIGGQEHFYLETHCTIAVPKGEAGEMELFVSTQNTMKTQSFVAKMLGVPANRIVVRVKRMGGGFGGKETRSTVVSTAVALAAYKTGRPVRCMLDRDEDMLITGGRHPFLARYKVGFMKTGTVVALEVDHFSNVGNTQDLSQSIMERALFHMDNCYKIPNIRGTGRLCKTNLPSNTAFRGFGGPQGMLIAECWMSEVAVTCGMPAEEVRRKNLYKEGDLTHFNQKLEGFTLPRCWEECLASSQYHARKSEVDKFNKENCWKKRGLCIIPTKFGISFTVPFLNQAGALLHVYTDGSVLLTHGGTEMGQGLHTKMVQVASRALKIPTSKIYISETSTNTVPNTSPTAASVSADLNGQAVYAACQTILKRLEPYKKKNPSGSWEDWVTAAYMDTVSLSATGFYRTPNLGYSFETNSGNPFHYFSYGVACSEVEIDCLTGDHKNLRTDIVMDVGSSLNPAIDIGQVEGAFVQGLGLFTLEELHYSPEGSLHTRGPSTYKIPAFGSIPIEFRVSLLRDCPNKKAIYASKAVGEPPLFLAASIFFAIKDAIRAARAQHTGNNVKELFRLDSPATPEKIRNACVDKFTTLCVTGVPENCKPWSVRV

Take `COc1ccc(C(=O)O[C@@H]2Cc3ccc(O)c(O)c3O[C@H]2c2ccc(O)c(O)c2)cc1`: the SC50 in test [1] stood at 6.72 µM. Also, the IC50 entry in test [2] is given as “Not Active”. In addition, the pIC50 in test [3] was 4.17.

Consider `CC(=O)O[C@@H]1Cc2ccc(O)c(O)c2O[C@H]1c1ccc(O)c(O)c1`, for which the pIC50 in test [4] was 3.82; in test [3] it was 4.33. Moreover, the SC50 was found to be 7.15 µM in test [1] and 13 µM in test [5].

In the case of `OC[C@H]1NC[C@H](O)[C@@H](O)[C@@H]1O` [DUVOGLUSTAT], the pIC50 in test [3] was 4.30.

Regarding `O=C(O[C@@H]1Cc2ccc(O)c(O)c2O[C@H]1c1ccc(O)c(O)c1)c1ccccc1`, the SC50 in test [1] is 11.5 µM. The IC50 result in test [2] is listed as “Not Active”. The pIC50 in test [3] is 4.11.

`Oc1cc(O)c2c(c1)O[C@H](c1ccc(O)c(O)c1)[C@H](O)C2` [(-)-EPICATECHIN]: the SC50 in test [1] stood at 13.5 µM. Further, in test [2], the IC50 entry is given as “Not Active”. For the same molecule, the pIC50 in test [3] is 3.75.

Take `CCCCCCCCCCCCCCCC(=O)O[C@@H]1Cc2ccc(O)c(O)c2O[C@H]1c1ccc(O)c(O)c1`: the results for the negative logarithm of the IC50 (pIC50) in test [4] and in test [3] were 4.02 and 5.02, respectively. Further, the results for the SC50 in test [1] and in test [5] were 5.17 µM and 10.1 µM, respectively.

Take `O=C(O[C@@H]1Cc2ccc(O)c(O)c2O[C@H]1c1ccc(O)c(O)c1)c1ccc(F)cc1`: the SC50 in test [1] is 8.99 µM. Moreover, the IC50 result in test [2] is given as “Not Active”. For the same molecule, in test [3], the negative logarithm of the IC50 (pIC50) was 4.48.

Consider `Oc1ccc([C@@H]2Oc3c(ccc(O)c3O)C[C@H]2O)cc1O`, for which the SC50 in test [1] was 6.72 µM; in test [5], 14.6 µM. The IC50 result in test [2] is listed as “Not Active”. This molecule also gave a pIC50 in test [3] of 4.08.

As for `CCCCCC(=O)O[C@@H]1Cc2ccc(O)c(O)c2O[C@H]1c1ccc(O)c(O)c1`, the results for the pIC50 in test [4] and in test [3] were 3.89 and 4.31, respectively. The SC50 in test [1] is 6.68 µM; in test [5], 14.4 µM.

With `CCCCCCCCCC(=O)O[C@@H]1Cc2ccc(O)c(O)c2O[C@H]1c1ccc(O)c(O)c1`, the results for the pIC50 in test [4] and in test [3] were 3.95 and 4.87, respectively. Further, the SC50 came out at 6.07 µM in test [1] and 17.5 µM in test [5].

Regarding `CCCCCCCCCCCCCCCCCC(=O)O[C@@H]1Cc2ccc(O)c(O)c2O[C@H]1c1ccc(O)c(O)c1`, the pIC50 in test [4] was 3.81; in test [3] it was 4.26. Besides, the SC50 in test [1] was 9.43 µM; in test [5], 17.8 µM.

On to `O=C(O[C@@H]1Cc2ccc(O)c(O)c2O[C@H]1c1ccc(O)c(O)c1)c1ccccc1Cl`, for which, in test [1], the SC50 worked out at 7.97 µM. For the same molecule, the IC50 entry in test [2] is on record as “Not Active”. Moreover, the pIC50 in test [3] is 4.36.

On to `CC(C)(Sc1cc(C(C)(C)C)c(O)c(C(C)(C)C)c1)Sc1cc(C(C)(C)C)c(O)c(C(C)(C)C)c1`, for which the SC50 in test [1] is 21.7 µM.

For `CCCCCCCCCCCCCC(=O)O[C@@H]1Cc2ccc(O)c(O)c2O[C@H]1c1ccc(O)c(O)c1`, the pIC50 in test [4] is 3.99; in test [3], 4.90. For the same molecule, the SC50 was 7.51 µM in test [1] and 11.3 µM in test [5].

For the molecule `CCCC(=O)O[C@@H]1Cc2ccc(O)c(O)c2O[C@H]1c1ccc(O)c(O)c1`, the pIC50 in test [4] was 3.86; in test [3], 4.34. The SC50 in test [1] was determined as 8.89 µM; in test [5], 14.1 µM.

For the molecule `Cc1c(C)c2c(c(C)c1O)CCC(C)(C(=O)O)O2` (stereo unspecified), the figures for the SC50 in test [1] and in test [5] were 15.9 µM and 1.82 µM, respectively.

As a reminder, the pIC50 is the negative decadic logarithm of the IC50, by convention in mol/L.

For the origin of these results see ChEMBL document CHEMBL1136168, “Novel 3-O-acyl mesquitol analogues as free-radical scavengers and enzyme inhibitors: synthesis, biological evaluation and structure-activity relationship” (Bioorg Med Chem Lett, 2003).
